Data from ChEMBL document CHEMBL1147111, “In vitro and in vivo activities of synthetic trioxolanes against major human schistosome species” (Antimicrob Agents Chemother, 2007).
Calls of active or inactive are those of the source. No cut-off for these calls is given here.

Assays:
Schistosoma mansoni [1] = test: Antischistosomal activity against NMRI mouse juvenile Schistosoma mansoni infection model assessed as reduction of total worm burden at 200 mg/kg, po after 28 days; assay type: functional; design: scale not given: the % may be the effect or the level left
How it was run: (§1)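 Juvenile-infection model: mice carrying Liberian-strain S. mansoni got one oral dose at day 21 postinfection, as a suspension in 7% Tween 80/3% ethanol. There were 3–5 per group, plus untreated controls. Necropsy by exsanguination followed 28 days after treatment. Liver and mesenteric-vein worms were collected, sexed and counted. Total and female burden reductions were calculated versus controls, with Kruskal-Wallis testing.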

Schistosoma mansoni [2] = test: Antischistosomal activity against NMRI mouse juvenile Schistosoma mansoni infection model assessed as number of cured mouse at 200 mg/kg, po after 28 days; assay type: functional, organism-based; design: dose 200 mg/kg; how it was run: as §1
Schistosoma mansoni [3] = test: Antischistosomal activity against NMRI mouse juvenile Schistosoma mansoni infection model assessed as reduction of female worm burden at 200 mg/kg, po after 28 days; assay type: functional; design: scale not given: the % may be the effect or the level left; how it was run: as §1
Schistosoma mansoni [4] = test: Antischistosomal activity against NMRI mouse adult Schistosoma mansoni infection model assessed as reduction of female worm burden at 400 mg/kg, po after 28 days; assay type: functional; design: scale not given: the % may be the effect or the level left
How it was run: (§2)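 Mice with a Liberian-strain S. mansoni infection were dosed at 49 days postinfection with a single oral dose of compound suspended in 7% Tween 80/3% ethanol. Groups held 3–5 animals, with untreated controls. At 28 days posttreatment, animals were killed by bleeding. Worms in liver and mesenteric veins were removed, sexed and counted. Reductions were calculated against controls and tested by Kruskal-Wallis.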

Schistosoma mansoni [5] = test: Antischistosomal activity against NMRI mouse adult Schistosoma mansoni infection model assessed as number of cured mouse at 400 mg/kg, po after 28 days; assay type: functional, organism-based; design: dose 400 mg/kg; how it was run: as §2
Schistosoma mansoni [6] = test: Antischistosomal activity against NMRI mouse adult Schistosoma mansoni infection model assessed as reduction of total worm burden at 400 mg/kg, po after 28 days; assay type: functional; design: scale not given: the % may be the effect or the level left; how it was run: as §2
Schistosoma mansoni [7] = test: Antischistosomal activity against Syrian golden hamster adult Schistosoma mansoni infection model assessed as reduction of female worm burden at 50 mg/kg, po after 28 days; assay type: functional; design: scale not given: the % may be the effect or the level left
How it was run: (§3)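 Hamsters infected with Liberian-strain S. mansoni were treated once orally at 21 days (juvenile lines) or 49 days (adult lines) postinfection. Doses were 50, 100 or 200 mg/kg, in 7% Tween 80/3% ethanol suspension. Groups had 3–4 animals, with untreated controls. After 28 days, animals were bled out. Worms from liver and mesenteric veins were sexed and counted, and cures and burden reductions versus controls were recorded (Kruskal-Wallis).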

Schistosoma mansoni [8] = test: Antischistosomal activity against Syrian golden hamster juvenile Schistosoma mansoni infection model assessed as reduction of total worm burden at 50 mg/kg, po after 28 days; assay type: functional; design: scale not given: the % may be the effect or the level left; how it was run: as §3
Schistosoma mansoni [9] = test: Antischistosomal activity against Syrian golden hamster adult Schistosoma mansoni infection model assessed as number of cured mouse at 50 mg/kg, po after 28 days; assay type: functional, organism-based; design: dose 50 mg/kg; how it was run: as §3
Schistosoma mansoni [10] = test: Antischistosomal activity against Syrian golden hamster juvenile Schistosoma mansoni infection model assessed as reduction of total worm burden at 100 mg/kg, po after 28 days; assay type: functional; design: scale not given: the % may be the effect or the level left; how it was run: as §3
Schistosoma mansoni [11] = test: Antischistosomal activity against Syrian golden hamster adult Schistosoma mansoni infection model assessed as number of cured mouse at 200 mg/kg, po after 28 days; assay type: functional, organism-based; design: dose 200 mg/kg; how it was run: as §3
Schistosoma mansoni [12] = test: Antischistosomal activity against Syrian golden hamster adult Schistosoma mansoni infection model assessed as reduction of female worm burden at 100 mg/kg, po after 28 days; assay type: functional; design: scale not given: the % may be the effect or the level left; how it was run: as §3
Schistosoma mansoni [13] = test: Antischistosomal activity against Syrian golden hamster adult Schistosoma mansoni infection model assessed as number of cured mouse at 100 mg/kg, po after 28 days; assay type: functional, organism-based; design: dose 100 mg/kg; how it was run: as §3
Schistosoma mansoni [14] = test: Antischistosomal activity against Syrian golden hamster adult Schistosoma mansoni infection model assessed as reduction of female worm burden at 200 mg/kg, po after 28 days; assay type: functional; design: scale not given: the % may be the effect or the level left; how it was run: as §3
Schistosoma mansoni [15] = test: Antischistosomal activity against Syrian golden hamster juvenile Schistosoma mansoni infection model assessed as reduction of female worm burden at 200 mg/kg, po after 28 days; assay type: functional; design: scale not given: the % may be the effect or the level left; how it was run: as §3
Schistosoma mansoni [16] = test: Antischistosomal activity against Syrian golden hamster juvenile Schistosoma mansoni infection model assessed as number of cured mouse at 50 mg/kg, po after 28 days; assay type: functional, organism-based; design: dose 50 mg/kg; how it was run: as §3
Schistosoma mansoni [17] = test: Antischistosomal activity against Syrian golden hamster adult Schistosoma mansoni infection model assessed as reduction of total worm burden at 50 mg/kg, po after 28 days; assay type: functional; design: scale not given: the % may be the effect or the level left; how it was run: as §3
Schistosoma mansoni [18] = test: Antischistosomal activity against Syrian golden hamster adult Schistosoma mansoni infection model assessed as reduction of total worm burden at 100 mg/kg, po after 28 days; assay type: functional; design: scale not given: the % may be the effect or the level left; how it was run: as §3
Schistosoma mansoni [19] = test: Antischistosomal activity against Syrian golden hamster juvenile Schistosoma mansoni infection model assessed as reduction of female worm burden at 100 mg/kg, po after 28 days; assay type: functional; design: scale not given: the % may be the effect or the level left; how it was run: as §3
Schistosoma mansoni [20] = test: Antischistosomal activity against Syrian golden hamster juvenile Schistosoma mansoni infection model assessed as reduction of total worm burden at 200 mg/kg, po after 28 days; assay type: functional; design: scale not given: the % may be the effect or the level left; how it was run: as §3
Schistosoma mansoni [21] = test: Antischistosomal activity against Syrian golden hamster juvenile Schistosoma mansoni infection model assessed as reduction of female worm burden at 50 mg/kg, po after 28 days; assay type: functional; design: scale not given: the % may be the effect or the level left; how it was run: as §3
Schistosoma mansoni [22] = test: Antischistosomal activity against Syrian golden hamster juvenile Schistosoma mansoni infection model assessed as number of cured mouse at 100 mg/kg, po after 28 days; assay type: functional, organism-based; design: dose 100 mg/kg; how it was run: as §3

`C1CCC2(CC1)COC1(O2)C2CC3CC(C2)CC1C3` (configuration not stated) was tested, and the Activity (Schistosoma mansoni [1]) was 0%, the Activity (Schistosoma mansoni [2]) was “inactive” and the Activity (Schistosoma mansoni [3]) was 0%.

With `C1CCC2(CC1)OCC1(O2)C2CC3CC(C2)CC1C3` (configuration not stated) the Activity (Schistosoma mansoni [1]) was 2%, the Activity (Schistosoma mansoni [2]) was “inactive” and the Activity (Schistosoma mansoni [3]) was 4.8%.

For `C1CCC2(CC1)OOC1(O2)C2CC3CC(C2)CC1C3` (configuration not stated), the Activity (Schistosoma mansoni [4]) was 29.3%, the Activity (Schistosoma mansoni [1]) was 82% and the Activity (Schistosoma mansoni [5]) was “inactive”. The Activity (Schistosoma mansoni [2]) was “inactive”, the Activity (Schistosoma mansoni [6]) was 29.1% and the Activity (Schistosoma mansoni [3]) was 79.2%.

For `C1CCC2(CC1)COC1(CCCCC1)OO2`, the Activity (Schistosoma mansoni [1]) was 0%, the Activity (Schistosoma mansoni [2]) was “inactive” and the Activity (Schistosoma mansoni [3]) was 0%.

With `Oc1ccc([C@H]2CC[C@]3(CC2)OO[C@]2(O3)C3CC4CC(C3)CC2C4)cc1` the Activity (Schistosoma mansoni [7]) was 36.7%, the Activity (Schistosoma mansoni [8]) was 82.7% and the Activity (Schistosoma mansoni [4]) was 64.9%. For the same molecule, the Activity (Schistosoma mansoni [9]) was “inactive”, the Activity (Schistosoma mansoni [10]) was 84% and the Activity (Schistosoma mansoni [11]) was “inactive”. For the same molecule, the Activity (Schistosoma mansoni [12]) was 41.2%, the Activity (Schistosoma mansoni [13]) was “inactive” and the Activity (Schistosoma mansoni [14]) was 69.7%. For the same molecule, the Activity (Schistosoma mansoni [1]) was 95.4%, the Activity (Schistosoma mansoni [15]) was 86.4% and the Activity (Schistosoma mansoni [16]) was “inactive”. The Activity (Schistosoma mansoni [5]) was “inactive”, the Activity (Schistosoma mansoni [17]) was 46.6% and the Activity (Schistosoma mansoni [2]) was “inactive”. It also gave an Activity (Schistosoma mansoni [18]) of 52.4%, an Activity (Schistosoma mansoni [6]) of 52.2% and an Activity (Schistosoma mansoni [3]) of 96.2%. The Activity (Schistosoma mansoni [19]) was 80.5%, the Activity (Schistosoma mansoni [20]) was 86.5% and the Activity (Schistosoma mansoni [21]) was 78.7%. For the same molecule, the Activity (Schistosoma mansoni [22]) was “inactive”.
